Reference: ChEMBL document CHEMBL1122504, “Heterocyclic Quinones. 4. A new highly cytotoxic drug: 6,7-bis(1-aziridinyl)-5,8-quinazolinedione” (1983)
“And” between values parts separate entries of the source, which are not always exact repeats. Equal values may be shown once.

Legend:
[1] = test system: B16; assay: Number of survivors of B16 melanocarcinoma cell line on day 5/ number of treated mice at a dose of 1 ip injection of 2.5 mg/kg on Q01Dx01 treatment schedule; 10/10; type: functional, Mus musculus; conditions: route intraperitoneal
[2] = test system: P388; assay: Median survival time of P388 lymphocytic leukemia cell line after a dose of 20 mg/kg administered perorally on Q01Dx07 treatment schedule; type: functional, Mus musculus; conditions: route oral
How it was run: (§1)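 P388 leukaemia: DBA/2 mice inoculated with 10^6 cells on day 0; treatment began day 1 at the stated route and schedule. Drug was dissolved in 0.15 M NaCl saline. The read-out was median survival time (MST, days), with toxicity taken as survivors on day 5. T/C% = treated MST/control MST × 100; ≥125% is considered significant.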

[3] = test system: P388; assay: Number of survivors of P388 lymphocytic leukemia cell line on day 5/ number of treated mice at a dose of 7po injection of 20 mg/kg on Q01Dx07 treatment schedule; 10/10; type: functional, Mus musculus
[4] = test system: L1210; assay: Number of survivors of L1210 cell line on day 5/ number of treated mice at a dose of 9ip injection of 5 mg/kg on Q01Dx09 treatment schedule; 10/10; type: functional, Mus musculus
[5] = test system: B16; assay: Number of survivors of B16 melanocarcinoma cell line on day 5/ number of treated mice at a dose of 1 ip injection of 10 mg/kg on Q01Dx01 treatment schedule; 10/10; type: functional, Mus musculus; conditions: route intraperitoneal
[6] = test system: P388; assay: Median survival time of P388 lymphocytic leukemia cell line after a dose of 2.5 mg/kg administered intravenously on Q01Dx01 treatment schedule; type: functional, Mus musculus; conditions: route intravenous; how it was run: as §1
[7] = test system: P388; assay: MST of treated animal over control when administered at a dose of 10 mg/kg intraperitoneally on Q04Dx03 treatment schedule; type: functional, Mus musculus; conditions: route intraperitoneal; how it was run: as §1
[8] = test system: L1210; assay: Number of survivors of L1210 cell line on day 5/ number of treated mice at a dose of 5ip injection of 10 mg/kg on Q01Dx05 treatment schedule; 10/10; type: functional, Mus musculus
[9] = test system: P388; assay: Number of survivors of P388 lymphocytic leukemia cell line on day 5/ number of treated mice at a dose of 9 ip injection of 2.5 mg/kg on Q01Dx09 treatment schedule; 10/10; type: functional, Mus musculus; conditions: route intraperitoneal
[10] = test system: Salmonella typhimurium; assay: Mutagenesis test was performed at 0.3 uM concentration in Salmonella Typhimurium TA 100; type: functional, Salmonella enterica subsp. enterica serovar Typhimurium
How it was run: (§2)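 Salmonella typhimurium his auxotrophs TA98 and TA100 were tested by liquid suspension without metabolic activation. Overnight Oxoid nutrient broth cultures were subcultured, grown 2 h, then exposed to drug for 5 h. Cells were washed, resuspended to A650 2.50, and plated in top agar (0.6% agar, 0.6% NaCl). His+ revertants per plate were counted after 48 h at 37 °C; values are means of three assays.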

[11] = test system: P388; assay: Number of survivors of P388 lymphocytic leukemia cell line on day 5/ number of treated mice at a dose of 5 ip injection of 10 mg/kg on Q01Dx05 treatment schedule; 10/10; type: functional, Mus musculus; conditions: route intraperitoneal
[12] = test system: P388; assay: Number of survivors of P388 lymphocytic leukemia cell line on day 5/ number of treated mice at a dose of 7po injection of 10 mg/kg on Q01Dx07 treatment schedule; 10/10; type: functional, Mus musculus
[13] = test system: P388; assay: Median survival time of P388 lymphocytic leukemia cell line after a dose of 10 mg/kg administered intraperitoneally on Q04Dx03 treatment schedule; type: functional, Mus musculus; conditions: route intraperitoneal; how it was run: as §1
[14] = test system: L1210; assay: Number of survivors of L1210 cell line on day 5/ number of treated mice at a dose of 5ip injection of 5 mg/kg on Q01Dx05 treatment schedule; 10/10; type: functional, Mus musculus
[15] = test system: P388; assay: MST of treated animal over control when administered at a dose of 5 mg/kg intraperitoneally on Q01Dx09 treatment schedule; type: functional, Mus musculus; conditions: route intraperitoneal; how it was run: as §1
[16] = test system: L1210; assay: MST of treated animal over control when administered at a dose of 5 mg/kg intraperitoneally on Q01Dx05 treatment schedule in L1210 cell lines; type: functional, Mus musculus; conditions: route intraperitoneal
How it was run: (§3)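 L1210 leukaemia: DBA/2 mice inoculated ip with 10^5 cells on day 0, with ip drug in 0.15 M NaCl saline on the stated schedule. The read-out was median survival time in days, with toxicity taken as survivors on day 5. T/C% = treated MST/control MST × 100; >125% is considered significant.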

[17] = test system: L1210; assay: MST of treated animal over control when administered at a dose of 15 mg/kg intraperitoneally on Q01Dx02 treatment schedule in L1210 cell lines; type: functional, Mus musculus; conditions: route intraperitoneal; how it was run: as §3
[18] = test system: P388; assay: Number of survivors of P388 lymphocytic leukemia cell line on day 5/ number of treated mice at a dose of 1 i.v. injection of 15 mg/kg on Q01Dx01 treatment schedule; 10/10; type: functional, Mus musculus; conditions: route intravenous
[19] = test system: Sarcoma-180; assay: Number of survivors of sarcoma 180 cell line on day 5/ number of treated mice at a dose of 1 ip injection of 10 mg/kg on Q01Dx01 treatment schedule; 10/10; type: functional, Mus musculus; conditions: route intraperitoneal
[20] = test system: L1210; assay: Concentration that decreases the growth rate of the L1210 cells by 50% after 48 hr of culture; type: functional; conditions: Mus musculus, L1210, 48 h; read-out: ID50 (the source's name)
How it was run: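 L1210 leukemia cells cultured with increasing drug concentrations for 48 h at 37 °C under 5% CO2. Percentage inhibition of control growth was fitted by least-squares linear regression against log dose, and the concentration lowering control growth by 50% was estimated from the regression equation.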

[21] = test system: L1210; assay: Median survival time of L1210 cell line after a dose of 20 mg/kg administered intraperitoneally on Q01Dx01 treatment schedule; type: functional, Mus musculus; conditions: route intraperitoneal; how it was run: as §3
[22] = test system: Salmonella typhimurium; assay: Mutagenesis test was performed at 40 uM concentration in Salmonella Typhimurium TA 100; type: functional, Salmonella enterica subsp. enterica serovar Typhimurium; how it was run: as §2
[23] = test system: B16; assay: MST of treated animal over control when administered at a dose of 2.5 mg/kg intraperitoneally on Q01Dx01 treatment schedule in B16 melanocarcinoma cell lines; type: functional, Mus musculus; conditions: route intraperitoneal
How it was run: (§4)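 B16 melanocarcinoma: C57Bl/6 mice implanted sc with cell suspension on day 0; single ip dose in 0.15 M NaCl saline given on day 1. Median survival time was recorded in days, with toxicity taken as survivors on day 5. T/C% = treated MST/control MST × 100; >125% is considered significant.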

[24] = test system: P388; assay: Number of survivors of P388 lymphocytic leukemia cell line on day 5/ number of treated mice at a dose of 1 i.p. injection of 20 mg/kg on Q01Dx01 treatment schedule; 10/10; type: functional, Mus musculus; conditions: route intraperitoneal
[25] = test system: L1210; assay: Number of survivors of L1210 cell line on day 5/ number of treated mice at a dose of 9ip injection of 2.5 mg/kg on Q01Dx09 treatment schedule; 10/10; type: functional, Mus musculus
[26] = test system: P388; assay: MST of treated animal over control when administered at a dose of 20 mg/kg perorally on Q01Dx07 treatment schedule; type: functional, Mus musculus; conditions: route oral; how it was run: as §1
[27] = test system: L1210; assay: Median survival time of L1210 cell line after a dose of 5 mg/kg administered intraperitoneally on Q01Dx09 treatment schedule; type: functional, Mus musculus; conditions: route intraperitoneal; how it was run: as §3
[28] = test system: Salmonella typhimurium; assay: Mutagenesis test was performed at 60 uM concentration in Salmonella Typhimurium TA 100; type: functional, Salmonella enterica subsp. enterica serovar Typhimurium; how it was run: as §2
[29] = test system: B16; assay: MST of treated animal over control when administered at a dose of 5 mg/kg intraperitoneally on Q01Dx01 treatment schedule in B16 melanocarcinoma cell lines; type: functional, Mus musculus; conditions: route intraperitoneal; how it was run: as §4
[30] = test system: Salmonella typhimurium; assay: Mutagenesis test was performed at 60 uM concentration in Salmonella Typhimurium TA 98; type: functional, Salmonella enterica subsp. enterica serovar Typhimurium; how it was run: as §2

In the case of `O=C1C(N2CC2)=C(N2CC2)C(=O)c2ncncc21`, the “Toxicity Survivors” value [1] is reported as 10, the MST [2] is reported as 7.6 days and the “Toxicity Survivors” value [3] is reported as 10. For the same molecule, the “Toxicity Survivors” value [4] was 10, the “Toxicity Survivors” value [5] was 10 and the MST [6] was 10.4 days. For the same molecule, the T/C [7] was 132%, the “Toxicity Survivors” value [8] was 10 and the “Toxicity Survivors” value [9] was 10. The Revertants/plate [10] was 76, the “Toxicity Survivors” value [11] was 10 and the “Toxicity Survivors” value [12] was 10. The MST [13] was 9.9 days, the “Toxicity Survivors” value [14] was 10 and the T/C [15] was 148%. For the same molecule, the T/C [16] was 108%, the T/C [17] was 104% and the “Toxicity Survivors” value [18] was 10. The “Toxicity Survivors” value [19] was 10, the IC50 [20] was 0.02 µg/mL and 80 nM and the MST [21] was 9.4 days. For the same molecule, the Revertants/plate [22] was 461, the T/C [23] was 121% and the “Toxicity Survivors” value [24] was 10. The “Toxicity Survivors” value [25] was 10, the T/C [26] was 105% and the MST [27] was 9.1 days. It also gave a Revertants/plate [28] of 501, a T/C [29] of 126% and a Revertants/plate [30] of 1080.
